High-throughput results from PubChem BioAssay.
In the library only some 2.3% were active in any assay of this set; here they are far more common.
FLuc act counter: FLuc activators, initial screening, artefact control for FLuc-dependent activation tests, biochemical, ATPlite luminescence. Luciferin 4-monooxygenase (Photinus pyralis), P08659. ATPlite luciferase biochemical, 10 min; 0 = ATP-free wells, 1 = DMSO control. activation factor at 10 µM. 200,000 tested, under 10 active;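 active means luciferase activation factor, scaled between plate controls, of at least 2 with compound at 10 µM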
Target sequence (P08659 whole entry, looked up): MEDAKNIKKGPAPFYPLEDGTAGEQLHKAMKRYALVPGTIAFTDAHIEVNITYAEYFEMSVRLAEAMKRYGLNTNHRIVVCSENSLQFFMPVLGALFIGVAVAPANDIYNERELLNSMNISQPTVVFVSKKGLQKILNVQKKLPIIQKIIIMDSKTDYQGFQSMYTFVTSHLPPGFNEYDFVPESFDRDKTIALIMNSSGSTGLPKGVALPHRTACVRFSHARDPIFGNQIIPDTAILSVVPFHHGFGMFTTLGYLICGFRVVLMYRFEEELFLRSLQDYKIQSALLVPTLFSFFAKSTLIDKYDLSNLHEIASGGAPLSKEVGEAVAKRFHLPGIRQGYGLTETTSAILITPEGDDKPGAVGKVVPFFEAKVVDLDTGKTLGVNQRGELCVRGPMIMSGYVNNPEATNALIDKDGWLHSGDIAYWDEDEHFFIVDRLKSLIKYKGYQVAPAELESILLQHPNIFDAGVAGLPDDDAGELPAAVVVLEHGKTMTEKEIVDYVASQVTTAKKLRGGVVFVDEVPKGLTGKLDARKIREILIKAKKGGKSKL
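Assay system: Luciferase/luciferin reagent mix; Medium: PBS as buffer for the ATP substrate; Dosing: test compounds dosed from 2 mM stocks in 100% DMSO; Times: 10 min, room temperature; Signal: luminescence from luciferase reaction; Read-out: luciferase activation; Controls: No-ATP low control, compound-free enzyme-plus-ATP high control.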
Diaph act CS: compounds boosting diaphorase resazurin reduction – biochemical, uHTS, resorufin fluorescence, counter-screen for diaphorase-coupled primary assays, primary screen; activation factor at 20 µM; actives 0.005% (n = 190,000); Diaphorase/resazurin coupled assay, 16 min; active compounds read high; 1 = vehicle wells, 0 = NADH-free wells;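 active means diaphorase activity raised at least twofold by the compound at 20 µM; inactive means activation factor below 2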
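Material: bacterial diaphorase enzyme (C. kluyveri); amount: enzyme 0.07 U/mL final; reagent: NADH substrate 0.114 mM plus resazurin dye 0.1 mM, final; doses: single compound dose of 20 µM, 1% DMSO final; timing: 16 min enzyme reaction, ambient temperature; measured by: fluorescence of resorufin, 544 nm excitation, 590 nm emission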
Diaphorase inh: diaphorase inhibitors and chemical oxidizers, primary screen, counter-screen for diaphorase-coupled primary assays, biochemical, uHTS, resorufin fluorescence; inhibition, % at 20 µM; actives 0.69% (n = 190,000); diaphorase resazurin-to-resorufin fluorescence, NADH, 16 min; bacterial (C. kluyveri) enzyme, not human; AID 1217, 2008;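 active means primary screen inhibition at 20 µM above a set limit, cut at about 50% in these data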
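Test system: Clostridium kluyveri diaphorase enzyme / Quantity: diaphorase at 0.14 U/mL in enzyme working solution / Incubation: 16-min room-temperature incubation before reading / Benchmarks: NADH-free wells as positive control, DMSO-only neutral wells / Signal: resorufin fluorescence 544/590 nm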
FLuc inh counter: firefly luciferase enzyme inhibitors, primary screen, artefact control for luciferase-based inhibitor screens, biochemical, luminescence, ATPLite | Luciferin 4-monooxygenase (Photinus pyralis), P08659 | 10 min | inhibition, % at 10 µM | actives 1.5% (n = 200,000);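 active means inhibition above about 50% when tested at 10 µM, limit read from the data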
G6PDH CS: L. mesenteroides G6PDH inhibitors, counter-screen for G6PDH-coupled screening assays, biochemical, Leuconostoc mesenteroides enzyme; inhibition, % at 5 µM; Purified L. mesenteroides G6PDH, diaphorase/resazurin coupled fluorescence, 45 min; actives 0.12% (n = 200,000); in the data active means inhibition above about 50%
Of the large screens only hits and unclear results are named; the others gave an inactive call.

O=C(COC(=O)c1ccc(Cl)nc1)c1ccc2c(c1)OCCO2	FLuc inh counter 88.0
CC(=O)c1c(NC(=O)c2ccccc2)[nH]c(-c2ccccc2)nc1=S	Diaphorase inh 67
COc1ccc(NC(=O)COc2cccnc2[N+](=O)[O-])cc1OC	none
Cc1ccc(C(=O)Nc2ccc3cn[nH]c3c2)cc1S(=O)(=O)N1CCCCC1	none
COc1ccc(N=C2SC(C(=O)Nc3ccc(OC)cc3)CC(=O)N2CCN2CCOCC2)cc1 (configuration not stated)	none
O=C(/C=C/c1ccccc1)N/C(=C/c1ccccc1)C(=O)Nc1cccc(C(=O)O)c1	none
Cc1cc(C(=O)N/N=C/c2ccc(O)c(O)c2O)c(C)n1-c1ccccc1	Diaphorase inh 88.8, FLuc inh counter 70.1
CC(C)Cn1c(/C=C/c2ccccc2)nc2ccccc21	FLuc inh counter 58
CCNC(=O)C1CC(=O)OC12CCCCC2 (configuration not stated)	none
CN(C)CCN(Cc1cc2cc3c(cc2[nH]c1=O)OCCO3)C(=S)NCC1CCCO1 (configuration not stated)	Diaphorase inh 50.1
COc1cc(-c2nc3ccccc3s2)ccc1O	none
C/C(O)=C/c1nc2ccccc2[nH]c1=O	none
CCOC(=O)C1CCN(S(=O)(=O)c2ccc(C(C)(C)C)cc2)CC1	none
COc1ccc(/C=N/Nc2nncc3ccccc23)cc1	FLuc inh counter 97
O=C1c2cccc3cccc(c23)C(=O)N1OS(=O)(=O)c1ccccc1	FLuc inh counter 59
O=C(O)c1ccc(N2C(=O)/C(=C/c3ccc(-c4ccc([N+](=O)[O-])cc4)o3)C=C2c2ccccc2)cc1	Diaphorase inh 57
O=C1N/C(=N\N=C\c2ccc3ncccc3c2)SC1Cc1ccc(SC(F)F)cc1 (configuration not stated)	FLuc inh counter 61
C/C(=N\OC(=O)c1ccc(C)cc1)c1sc(C)nc1C	FLuc inh counter 76
COc1ccc(C(=O)c2c(C(F)(F)F)oc3c2C(=O)c2ccccc2C3=O)cc1	G6PDH CS 54
O=C(Nc1cccnc1)/C(N=Nc1cccnc1)=C(\O)c1ccccc1	none
Cc1csc(N/N=C/c2ccccn2)n1	FLuc inh counter 92
Cc1ccc(CNc2ccc(N3CCOCC3)cc2)s1	FLuc inh counter 73
COc1cccc(-c2nc3ccccc3s2)c1O	FLuc inh counter 87
CSc1ccc(/C=C/C(=O)Nc2ccccc2)cc1	FLuc inh counter 82.9
O=C(O)c1ccc(Nc2nc(-c3cc4ccccc4oc3=O)cs2)cc1O	Diaphorase inh 88
N/C(=N\OC(=O)CCCc1ccccc1)c1ccccn1	FLuc inh counter 60
COc1cc(SC)ccc1C(=O)Nc1cccc(C)n1	FLuc inh counter 70 (no result: Diaph act CS, Diaphorase inh)
COc1ccc(/C=C/C2=NN(C)C(=O)CC2)cc1	FLuc inh counter 81
COc1ccc(N(CCCN2C(=O)c3cccc4cccc(c34)C2=O)C(=O)c2cccnc2)cc1	Diaphorase inh 58.4
COc1ccccc1/C=C/C(=O)Nc1ccc2c(c1)OCCO2	FLuc inh counter 84.8
CCC(C)n1c(/C=C/c2ccccc2)nc2ccccc21 (configuration not stated)	none
Nc1cccc2c1C(=O)N(C(=O)/C=C/c1ccc(F)cc1)C2=O	FLuc inh counter 51.5
O=[N+]([O-])c1ccc(NC(=S)NCC(c2cccnc2)N2CCOCC2)cc1 (configuration not stated)	none
Cc1ccc2nc(C)cc(N3CCOCC3)c2c1	none
COc1cc(OC)c(-c2nc3ccccc3s2)cc1OC	none
CC(=O)N1CCN(c2ccc(NCc3ccc(C)s3)cc2)CC1	none
COc1ccc2c(c1)-c1nc(/N=C/c3ccccc3O)sc1CC2	Diaphorase inh 53.6
NC(=O)c1ccsc1NC(=O)c1ccc2c(c1)CCCC2	FLuc inh counter 90.8
CN(C)c1oc(-c2ccccc2F)nc1C#N	none
CN(C)CCCNc1ncnc2c1cnn2-c1ccccc1	none
CCOC(=O)c1c(C)oc2c1cc(O)c1ccccc12	none
CC(=O)Nc1ccc(N2C(=O)CSC2c2ccccc2[N+](=O)[O-])cc1 (configuration not stated)	none
COc1cc(SC)ccc1C(=O)Nc1ccc(S(=O)(=O)N2CCCC2)cc1	none
CCN(CC)S(=O)(=O)c1ccc(C(=O)OCC(=O)c2ccc3c(c2)NC(=O)CO3)cc1	none
CC1=Nc2nc(N3CCCCC3)c(C#N)c3c4c(nc(c23)N1)N(c1ccc(C(C)C)cc1)C(=O)C4	Diaphorase inh 81
COc1cc(C(=O)O/N=C2\C=CC(=O)C=C2C)cc(OC)c1OC	Diaphorase inh 58
COc1ccc(-c2nc3ccccc3s2)cc1O	FLuc inh counter 91
Cc1cc(C)cc(-n2c(C)cc(/C=N\NC(=O)COc3cccc4cccnc34)c2C)c1	none
CC(NC(=S)Nc1ccccc1C(F)(F)F)C1CC2CCC1C2 (configuration not stated)	none
CCC(=O)Nc1ccc(NC(=O)c2ccccn2)cn1	none
Cc1ccc(C(=O)/C=C\Nc2ccc(C)c(C)c2)cc1	none
C(=C\c1ccco1)/c1nc2ccccc2[nH]1	FLuc inh counter 83
O=[N+]([O-])c1ccc(Cl)c2c1C1C=CCC1C(c1ccccn1)N2 (configuration not stated)	none
CC(C)=NOC(=O)c1ccc(-c2ccccc2)cc1	none
Cc1ccc2nc(-c3cc(N)cc(N)c3)oc2c1	FLuc inh counter 94.3
Cc1ccc(-n2c(C)cc(/C=N/NC(=O)c3ccncc3)c2C)cc1C	none
O=C(N/N=C/c1ccc(F)cc1)c1cc(-c2ccco2)nc2ccccc12	none
Cc1cc(C)c(NS(=O)(=O)c2cccc3cccnc23)c(C)c1	none
O=C1c2cccc3cccc(c23)C(=O)N1OS(=O)(=O)c1ccc(Br)cc1	none
O=C(N/N=C/C(Cl)=C/c1ccccc1)c1cnccn1	FLuc inh counter 56.0
CCOC(=O)c1nc(-c2ccccc2)oc1N1CCOCC1	none
Cn1cccc1/C=C(/C#N)c1ccc(F)cc1	none
CC(C)C(=O)Nc1ccc(NC(=O)c2ccccn2)cn1	FLuc inh counter 66.8
O=C(Nc1ccccc1)/C(=C/c1ccccc1)NC(=O)c1ccco1	none
CCn1ncc([C@@H]2C[C@H]3CN(Cc4cccc(Cl)c4)C(=O)[C@]34CCCN24)c1C	none
Cc1cc(C(=O)N/N=C2\CC(=O)c3ccccc32)c(C)n1-c1ccccc1	FLuc inh counter 60.1
CC(C)c1nnc(NC(=O)c2ccc3c(c2)OCO3)s1	FLuc inh counter 51
